Source: PubChem BioAssay
TAAR1 ag: human TAAR1 agonists, primary screen, Fluo-8 calcium fluorescence, CHO RD-HGA16 cells; Trace amine-associated receptor 1 (Homo sapiens), Q96RJ0; vehicle wells 0%, saturating PEA agonist 100%; activation, % at 3 µM; actives 0.99% (n = 360,000);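 active = activation above the mean activation of all test compounds in the run plus 3 SD, cut at about 38% in these data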
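System: CHO-derived RD-HGA16 cells with stable Gα16 and human TAAR1. Times: 17-24 h plating, Fluo-8 75 min 37 °C, 30 min RT. Measured by: calcium-sensitive Fluo-8 signal, excitation 470-495, emission 515-575 nm. Read-out basis: % activation relative to PEA EC100 response. Control set: DMSO and PEA EC100. Repeats: no replicates (n 1).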
M4 ag: human M4 muscarinic receptor agonists, primary screen, CHO-K1 cells, Fluo-8 calcium fluorescence | CHO-K1 hM4/Gqi5; vehicle 0%, full acetylcholine response 100% | Muscarinic acetylcholine receptor M4 (Homo sapiens), P08173 | activation, % at 3 µM | actives 0.14% (n = 360,000) | AID 624127, 2012;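 active = activation above the run mean over all test wells plus 3 SD, cut at about 32% in these data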;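 note: peak over basal fluorescence ratio per well then scaled between controls; 0% = DMSO wells and 100% = acetylcholine at EC100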
Target sequence (P08173 whole entry, looked up): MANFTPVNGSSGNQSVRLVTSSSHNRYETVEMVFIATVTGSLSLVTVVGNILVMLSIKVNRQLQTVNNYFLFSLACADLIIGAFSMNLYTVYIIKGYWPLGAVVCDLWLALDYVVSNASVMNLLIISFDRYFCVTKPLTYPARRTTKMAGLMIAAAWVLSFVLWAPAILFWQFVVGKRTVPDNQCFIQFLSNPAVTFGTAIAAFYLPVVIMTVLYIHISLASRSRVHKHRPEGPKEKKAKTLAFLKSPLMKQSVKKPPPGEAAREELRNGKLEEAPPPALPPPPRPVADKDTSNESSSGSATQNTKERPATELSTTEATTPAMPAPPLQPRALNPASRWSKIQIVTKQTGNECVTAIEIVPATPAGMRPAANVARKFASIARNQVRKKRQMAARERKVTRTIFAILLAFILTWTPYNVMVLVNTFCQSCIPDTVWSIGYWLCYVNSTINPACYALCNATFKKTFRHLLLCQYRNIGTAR
M4 antag: human M4 muscarinic receptor antagonists, primary screen, CHO cells, Fluo-8 calcium fluorescence; Muscarinic acetylcholine receptor M4 (Homo sapiens), P08173; CHO-hM4 cells, ACh EC80; inhibition, % at 3 µM; actives 0.73% (n = 360,000); AID 624125, 2012;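 active = inhibition above its plate's cutoff, the mean inhibition of sample wells plus 3 SD, cut at about 27% in these data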;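 note: 0% = acetylcholine EC80 with DMSO and 100% = DMSO without agonist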
CHRM4 PAM: human M4 muscarinic receptor positive allosteric modulators, primary screen, CHO-K1 cells, Fluo-8 calcium fluorescence | Muscarinic acetylcholine receptor M4 (Homo sapiens), P08173 | CHO-K1 hM4/Gqi5, ACh EC20; 0% = ACh EC20, 100% = maximal ACh | activation, % at 3 µM | actives 0.4% (n = 360,000) | AID 624126, 2012;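 active = activation above its plate's cutoff, the mean activation of sample wells plus 3 SD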
TAAR1 antagonist: human TAAR1 antagonists, primary screen, Fluo-8 calcium fluorescence, CHO RD-HGA16 cells; inhibition, % at 3 µM; Trace amine-associated receptor 1 (Homo sapiens), Q96RJ0; actives 1.5% (n = 360,000); AID 624466, 2012; antagonist;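 active = inhibition above a per-plate cutoff, the mean inhibition of test compounds on that plate plus 3 SD, cut at about 49% in these data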;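 note: 0% = DMSO plus EC80 beta-PEA response and 100% = DMSO alone without agonist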
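Test system – hTAAR1-expressing CHO RD-HGA16 cells, Gα16-coupled · Also added – β-PEA at EC80 concentration, post-compound challenge · Compound – 3 µM, single point · Incubation – dye loading 75 min at 37 °C, then 30 min room temperature · Measured by – Fluo-8 intracellular calcium dye fluorescence, real-time kinetic reads · Benchmarks – vehicle and agonist controls · Replicates – singlicate, one well per test compound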
nonsel antag count: nonselective antagonists in TAAR1 counter-screen cells, counter-screen for hTAAR1 antagonist project, cell-based, fluorescence, calcium. shares compounds with TAAR1 antagonist. counterscreen cell line, antagonist mode. inhibition, % at 3 µM. actives 77% (n = 2,400); in the data active = inhibition above about 22%;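 note: CHO-Ga16 host cells stimulated with ATP at an EC80 level; 0% = agonist EC80 plus vehicle and 100% = vehicle without agonist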
TAAR1 ant conf: human TAAR1 antagonists, retest of hits, confirmation, cell-based, fluorescence; actives 40% (n = 2,400); inhibition, % at 3 µM; AID 651785, 2012; shares compounds with TAAR1 antagonist; TAAR1-expressing cells, fluorescence antagonist read-out; in the data active = inhibition above about 49%;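 note: CHO-Ga16 host cells challenged with agonist PEA near its EC80; 0% = agonist at EC80 plus vehicle and 100% = vehicle with no agonist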
Ga16 nonsel ag: calcium activation in Ga16-expressing cells, counter-screen for TAAR1 antagonist project, cell-based, fluorescence; shares compounds with TAAR1 antagonist; agonist counterscreen; activation, % at 3 µM; actives 18% (n = 2,400); AID 651953, 2012; in the data active = activation above about 12%;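 note: 0% = vehicle wells and 100% = saturating stimulus response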
TAAR1 ag count: TAAR1 activation by candidate antagonists – cell-based, fluorescence, counter-screen for TAAR1 antagonist project | shares compounds with TAAR1 antagonist | hTAAR1 cell line, agonist mode | activation, % at 3 µM | actives 2% (n = 2,400); in the data active = activation above about 37%;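 note: CHO cells stably expressing TAAR1 with calcium dye readout; 0% = DMSO vehicle and 100% = full agonist response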
The depositor's hits bear a star; x = not tested or not shown. Compounds with a hit are over-represented: about 3% of the library has one in this group of screens.

SMILES | TAAR1 ag | M4 ag | M4 antag | CHRM4 PAM | TAAR1 antagonist | nonsel antag count | TAAR1 ant conf | Ga16 nonsel ag | TAAR1 ag count
Cc1ccc(NC(=O)c2cc(-c3ccc(C)o3)nc3ccccc23)cc1 | 10 | 5 | -3 | -8 | 57* | 24* | 19 | 5 | -4
O=C(Nc1nc(-c2nc3ccccc3s2)cs1)C1COc2ccccc2O1 (stereo unspecified) | 0 | 2 | -26 | 6 | 60* | 26* | 33 | 8 | 8
CC(=O)c1ccc(NC(=S)NC(C)c2ccc(Cl)cc2Cl)cc1 (stereo unspecified) | 41* | 24 | 14 | -8 | 38 | x | x | x | x
CC(=O)c1ccc(S(=O)(=O)N2CCN(C(=O)c3ccc(-n4nc(C)c(Cl)c4C)cc3)CC2)cc1 | 12 | 1 | 2 | 7 | 33 | x | x | x | x
CC(C)C[C@@H](NC(=O)OC(C)(C)C)C(=O)N1O[C@]23C=C[C@]14C[C@@H](O)CC[C@]4(C)C2CC[C@]1(C)[C@@H]([C@H](C)/C=C/[C@H](C)C(C)C)CC[C@H]13 (stereo partly specified) | 0 | x | x | x | -15 | x | x | x | x
CC(C)C[C@H](NC(=O)c1nc[nH]c1C(=O)N[C@@H](CCCCNC(=O)OC(C)(C)C)C(=O)OC(C)(C)C)C(=O)OC(C)(C)C | 7 | 0 | -12 | 7 | -4 | x | x | x | x
COc1ccc(Nc2ncc(C(=O)N3CCN(Cc4ccccc4)CC3)c3ccccc23)cc1 | 18 | 23 | 28* | -28 | 67* | 33* | 51* | 14* | 13
CC(C)C[C@H]1CN(CCCC[C@H]2CNC(=O)C(=O)N2Cc2ccccc2)C(=O)C(=O)N1CCC1CCCCC1 | -1 | 0 | -14 | 15 | 6 | x | x | x | x
COc1ccc2c(c1OC)C(=O)N1c3ccccc3C(=O)N(c3ccccc3)C21 (stereo unspecified) | 22 | 16 | 16 | -14 | 63* | 32* | 51* | 12* | 11
COc1ccc(O)c(/C=N/NC(=S)Nc2cccc(S(=O)(=O)N(C)C)c2)c1 | 25 | 19 | 8 | -25 | 68* | 50* | 62* | 19* | 25
COc1cc(/C=N/NC(=O)c2cc(-c3cccc(OC(C)C)c3)nc3ccccc23)ccc1O | 1 | 11 | 12 | -8 | 54* | 16 | 48 | 4 | 11
C[C@@H]1CNC(=O)c2c(C(=O)N[C@@H](Cc3c[nH]c4ccccc34)C(=O)OC(C)(C)C)ncn21 | 12 | 29 | -8 | -3 | 58* | 30* | 43 | 9 | 12
C#CCNC(=O)c1ccc2sc([C@@H]3O[C@H](CO)[C@H](O)[C@H](O)[C@H]3O)nc2c1 | 1 | 0 | -1 | 2 | -18 | x | x | x | x
CC(C)c1ccc(NC2CCCN(C(=O)CN3CCCCC3=O)C2)cc1 (stereo unspecified) | 3 | 2 | -26 | 6 | -26 | x | x | x | x
O=C(CSc1ccccc1Cl)N1CCC(c2nc3ccccc3s2)CC1 | 13 | 10 | -21 | -3 | 20 | x | x | x | x
O=C(CCNC(=O)c1ccc(Cl)cc1)Nc1ccc(F)cc1F | -1 | 1 | -7 | 11 | 28 | x | x | x | x
CCOC(=O)N1CCN(C(=O)c2ccc(CS(=O)(=O)c3ccccc3OC)o2)CC1 | 3 | 2 | -10 | 0 | 11 | x | x | x | x
